Measured values published in publication PMC4452166 (Cancer Science, 2015).

Legend:
[1] = in vivo; cited from earlier work
[2] = tested on: HUT78 cells; assay: MTT cytotoxicity assay, HUT78; type: cell-based, human; settings: read-out: IC50 (cytotoxicity), HUT78, 48 h
In short: (§1)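 Leukemia lines kept in RPMI medium with 10% FBS and antibiotics, 37°C, 5% CO2. Cells plated directly with test compound and incubated 48 h at 37°C. MTT added for 4 h; formazan dissolved overnight at room temperature in extraction solution (40% dimethylformamide, 2% acetic acid, 0.03 M HCl, 20% SDS); OD 570 nm. Means ± SD, n = 3.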

[3] = tested on: MCF7 cells; assay: MTT cytotoxicity assay, MCF7; type: cell-based, human; settings: for IC50: read-out: IC50 (cytotoxicity), MCF7, 48 h
In short: (§2)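 Human epithelia-derived lines grown in 10% FBS media at 37°C, 5% CO2: FLC-4 in DMEM/F12, MCF7 in Eagle's MEM + 10 μg/mL insulin, HCT116 in McCoy's 5A, AGS/HEK293 in DMEM, TE4 in RPMI. Cells seeded 24 h before test compound, then exposed 48 h at 37°C. MTT 4 h; overnight solubilisation (DMF/acetic acid/HCl/SDS); OD 570 nm. n = 3. IC20 reported as maximum tolerated concentration.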

[4] = tested on: FLC-4 cells; assay: MTT cytotoxicity assay, FLC-4; type: cell-based, human; settings: for IC50: read-out: IC50 (cytotoxicity), FLC-4, 48 h
In short: as §2

[5] = tested on: JKT-beta-del cells; assay: MTT cytotoxicity assay, JKT-beta-del; type: cell-based, human; settings: read-out: IC50 (cytotoxicity), 48 h
In short: as §1

[6] = tested on: HPB-ALL cells; assay: MTT cytotoxicity assay, HPB-ALL; type: cell-based, human; settings: read-out: IC50 (cytotoxicity), 48 h
In short: as §1

[7] = tested on: AGS cells; assay: MTT cytotoxicity assay, AGS; type: cell-based, human; settings: for IC50: read-out: IC50 (cytotoxicity), 48 h
In short: as §2

[8] = tested on: Jurkat cells; assay: MTT cytotoxicity assay, Jurkat; type: cell-based, human; settings: read-out: IC50 (cytotoxicity), 48 h
In short: as §1

[9] = tested on: PEER cells; assay: MTT cytotoxicity assay, PEER; type: cell-based, human; settings: read-out: IC50 (cytotoxicity), 48 h
In short: as §1

[10] = tested on: HEK293 cells; assay: MTT cytotoxicity assay, HEK293; type: cell-based, human; settings: for IC50: read-out: IC50 (cytotoxicity), HEK293, 48 h
In short: as §2

[11] = tested on: Jurkat cells; assay: Jurkat xenograft model in SCID mice; type: in vivo; settings: for tumor weight vs vehicle: day 35 after inoculation; for Survival: tumor-bearing SCID mice
In short: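 Six-week-old female SCID mice inoculated s.c. with 5 × 10^7 Jurkat cells. From day 20, mice received saline vehicle, test compound 13 mg/kg (13 μmol/kg) or CdCl2 3 mg/kg (13 μmol/kg) i.p. three times weekly for 2 weeks, n = 5 per group. Body weight and tumor size taken three times weekly; volume = long × short² × 1/2. Killed on day 35; tumors, liver, kidney, spleen and lung weighed. Student's t-test.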

[12] = tested on: HPB-ALL cells; assay: Western blot of activated caspase-3 and cleaved PARP, HPB-ALL; type: cell-based, human; settings: 50 μM, 24 h
In short: (§3)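 Leukemia cells treated with test compound for 24 h. Equal protein run on reducing SDS-PAGE and transferred to PVDF. Blocked in 1% skim milk; probed for activated caspase-3, cleaved PARP and β-actin; peroxidase secondary antibody; ECL detection.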

[13] = tested on: HL-60 cells; assay: MTT cytotoxicity assay, HL-60; type: cell-based, human; settings: read-out: IC50 (cytotoxicity), HL-60, 48 h
In short: as §1

[14] = tested on: low TC4ATS-Cd-sensitive leukemia cell lines and epithelia-derived cell lines except for HEK293; type: cell-based, human; settings: 50 μM, 24 h, western blot
[15] = tested on: HCT116 cells; assay: MTT cytotoxicity assay, HCT116; type: cell-based, human; settings: for IC50: read-out: IC50 (cytotoxicity), HCT116, 48 h
In short: as §2

[16] = tested on: TE4 cells; assay: MTT cytotoxicity assay, TE4; type: cell-based, human; settings: for IC50: read-out: IC50 (cytotoxicity), TE4, 48 h
In short: as §2

[17] = tested on: Jurkat cells; assay: Lactate dehydrogenase; type: cell-based, human; settings: 48 h
[18] = tested on: Jurkat cells; assay: Western blot of activated caspase-3 and cleaved PARP, Jurkat; type: cell-based, human; settings: 24 h
In short: as §3

[19] = tested on: caspase-3 in Jurkat cells; assay: Caspase-3 activity assay with fluorogenic substrate in cell lysates; type: cell-based, human; settings: Ac-DEVD-MCA substrate
[20] = 13 μmol/kg i.p. three times weekly for 2 weeks

Row | Compound | IC50 [2] [µM] | IC50 [3] [µM] | IC50 [4] [µM] | IC50 [5] [µM] | IC50 [6] [µM] | IC50 [7] [µM] | IC50 [8] [µM] | IC50 [9] [µM] | IC50 [10] [µM] | renal atrophy (relative kidney weight) [11, 20] | tumor weight vs vehicle [11, 20] | Survival [11, 20] | caspase-3 activation and cleavage of PARP [12] | IC50 [13] [µM] | apoptotic events (caspase-3 activation, PARP cleavage) [14] | IC50 [15] [µM] | IC50 [16] [µM] | also measured
1 | O=S(=O)(O)c1cc2c(O)c(c1)Cc1cc(S(=O)(=O)O)cc(c1O)Cc1cc(S(=O)(=O)O)cc(c1O)Cc1cc(S(=O)(=O)O)cc(c1O)C2 [C4ATS, p-tetrasulfonated calix[4]arene] |  |  |  |  |  |  |  |  |  |  |  |  |  |  |  |  |  | dose without toxic effects, acute toxicity [1]: ≥ 100 mg/kg
2 | [Cl][Cd][Cl] [CdCl2, Cadmium chloride, reference compound] | 25 | 36 | 106 | 30 | 9.8 | 60 | 6.5 | 28 | 1.9 | notably induced renal atrophy | non-significant decrease | 3/5 | induced | 27 | not elicited | 47 | 129 | 
3 | cadmium-coordinated thiacalix[4]arene tetrasulfate [TC4ATS-Cd] | 35 | 2210 | 2450 | 275 | 17 | 947 | 6.9 | 144 | 15 | no significant atrophy | significantly lower | 5/5 | induced | 81 | not elicited | 1500 | 2130 | IC20 ([3]; read-out: maximum tolerated concentration (=IC20 value), MCF7, 48 h): 1330 µM; IC20 ([4]; read-out: maximum tolerated concentration (=IC20 value), FLC-4, 48 h): 667 µM; IC20 ([7]; read-out: maximum tolerated concentration (=IC20 value), 48 h): 505 µM; LDH release [17]: increased LDH release from Jurkat cells in a dose-dependent manner; IC20 ([10]; read-out: maximum tolerated concentration (=IC20 value), HEK293, 48 h): 6.8 µM; body weight changes vs vehicle [11, 20]: no significant difference; tumor growth of Jurkat cells ([11]; 13 mg/kg, xenograft model in mice): significantly suppressed; IC20 ([15]; read-out: maximum tolerated concentration (=IC20 value), HCT116, 48 h): 280 µM; cleavage of PARP [18]: consistently and markedly upregulated; levels of activated caspase-3 protein [18]: upregulated; IC20 ([16]; read-out: maximum tolerated concentration (=IC20 value), TE4, 48 h): 454 µM; caspase-3 proteolytic activity [19]: increased its proteolytic activity
